# The list is not random: actives were taken first. Their share in the collection is about 27%.
# Cav32 inh: human Cav3.2 channel inhibition, primary screen; Cav3.2-expressing cells, Fluo-4 calcium fluorescence FDSS; stronger effect = lower value; B-score at 10 µM; 4% of 100,000 active;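 active means single-dose well whose peak fluorescence ratio is a statistical outlier from its plate by either plate-standardised score or position-corrected B-score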
# CYP2C9 inhib: inhibitors of human CYP2C9; P11712; inhibition, % at 5 µM; CYP2C9 Supersomes, luciferin-H conversion, luminescence; 20% of 96,000 active;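 active means blocking of liver enzyme CYP2C9 beyond about 50% at 5 µM, limit read from the data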
# CYP2C19 activ: cytochrome P450 2C19 (human) activation | recombinant CYP2C19, luciferin-H EGE luminescence; stronger effect = higher value; 0 = fully inhibited enzyme, 1 = untreated enzyme | 96,000 tested, under 10 active | P33261 | activation factor at 5 µM;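 active means activation factor of at least 2 at 5 µM in the primary screen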
# Target sequence (P33261 whole entry, looked up): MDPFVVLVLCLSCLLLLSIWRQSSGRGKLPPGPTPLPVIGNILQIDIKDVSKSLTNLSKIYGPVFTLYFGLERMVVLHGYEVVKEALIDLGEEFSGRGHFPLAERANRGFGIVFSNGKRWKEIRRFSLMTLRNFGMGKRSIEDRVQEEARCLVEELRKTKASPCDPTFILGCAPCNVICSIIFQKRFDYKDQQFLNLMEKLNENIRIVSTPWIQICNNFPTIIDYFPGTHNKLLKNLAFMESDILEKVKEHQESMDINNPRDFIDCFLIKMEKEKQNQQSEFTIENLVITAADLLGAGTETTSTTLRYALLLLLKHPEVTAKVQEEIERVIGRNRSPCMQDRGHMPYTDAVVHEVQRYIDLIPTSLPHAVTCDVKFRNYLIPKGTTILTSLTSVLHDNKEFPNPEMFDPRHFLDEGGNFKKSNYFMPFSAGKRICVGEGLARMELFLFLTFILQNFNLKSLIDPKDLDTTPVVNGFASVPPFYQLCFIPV
# CYP2C19 inh: human CYP2C19 inhibition. P33261. CYP2C19 Supersomes, luciferin-H EGE luminescence, 30 min. inhibition, % at 5 µM. 21% of 96,000 active;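 active means CYP2C19 inhibition above a set limit at 5 µM in the primary screen, cut at about 50% in these data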
# CYP2C9 activ: increases human cytochrome P450 2C9 activity; recombinant CYP2C9, luciferin-H conversion, luminescence; stronger effect = higher value; factor 1 = untreated enzyme, 0 = blocked; 1.4% of 96,000 active; activation factor at 5 µM;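 active means activation factor of 2 or more for CYP2C9 at a 5 µM dose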
# HIV Rev-RRE inh: disrupts HIV-1 Rev binding to RRE RNA; inhibition, % at 8 µM; Rev peptide-RRE RNA binding, FRET; P05866; 0.79% of 97,000 active;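 active means inhibition above the screen-wide mean plus 3 SD, cut at about 35% in these data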
# Target sequence (P05866 whole entry, looked up): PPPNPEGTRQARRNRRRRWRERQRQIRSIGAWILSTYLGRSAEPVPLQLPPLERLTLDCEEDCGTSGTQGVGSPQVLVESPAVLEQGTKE
#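 System: Cy5-labelled duplex RRE RNA binding fluorescein-labelled HIV Rev peptide; Signal: fluorescein-to-Cy5 FRET, 480 nm excitation; Also added: labelled Rev peptide; Compound: one concentration, 8 µM nominal; Buffer or medium: HEPES pH 7.5 salt buffer with EDTA; Read-out: % inhibition of FRET ratio versus controls; Schedule: 5 min preincubation and 15 min binding, 25 °C.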
# Hits are given with their value; - = inactive; . = not tested or not shown; [ ] = another dose, or the depositor's remark.
SMILES,Cav32 inh,CYP2C9 inhib,CYP2C19 activ,CYP2C19 inh,CYP2C9 activ,HIV Rev-RRE inh
C=CCN1CC(c2nc3ccccc3n2Cc2ccccc2)CC1=O (configuration not stated),-,-,-,-,-,.
O=c1ccc(/C=C/c2ccccc2)nn1Cc1ccccc1Cl,-,52,-,-,-,-
FC(F)(F)c1cnc(Sc2nc3nccc(-c4ccc(Cl)cc4)n3n2)c(Cl)c1,.,-,-,-,-,-
Cc1cc(C)cc(NC(=O)CCN2CC(C)OC(C)C2)c1 (configuration not stated),-,-,-,-,-,-
Cc1cc(NC(=O)CSc2nnc(-c3ccco3)o2)no1,-,-,-,-,-,-
Cc1ccc(C2=CSC3=NCCN23)c(C)c1,-,-,-,56,-,-
CCCN(CCC)S(=O)(=O)c1ccc(NC(=O)COc2ccccc2)cc1,-,99.3,-,86.8,-,-
O=C(CSc1nnc(SCc2cccc3ccccc23)s1)c1ccc2c(c1)OCO2,.,63,-,52,-,-
CCOC(=O)N1CCN(C(=O)CN(Cc2ccccc2)S(=O)(=O)c2ccc(OC)c(C)c2)CC1,-,-,-,64,-,-
C=C(C)COc1ccc(-c2[nH]ncc2Oc2cccc(OC)c2)c(O)c1,-,100,-,93,-,-
COc1ccc(NC(=O)/C=C/c2cc(Br)ccc2OC)cc1,-,-,-,-,-,-
COc1cccc(NC=C2C(=O)OC3(CCCCC3)OC2=O)c1,-,-,-,-,-,.
O=c1cc(N2CCC3(CC2)OCCO3)[nH]c(=O)n1-c1ccc(Cl)cc1,.,-,-,-,-,-
Clc1ccc(CN=C2Nc3ccccc3CS2)cc1,-,-,-,86,-,-
CCOC(=O)c1cc(C(=O)OCC)c2ccccn2c1=O,-,-,-,-,-,-
COc1ccc2nc(C)c(C(=O)OCCN(C)C)cc2c1,.,-,-,-,-,.
COC(=O)C(C(=O)OC)C(C)C(C(=O)OC)C(=O)OC,-,-,-,-,-,-
CCC(=O)NCC(=O)OCC(=O)c1ccccc1,-,.,.,.,.,-
Cc1cc(N2CCN(c3ccccc3)CC2)nc(-c2ccccc2)n1,-,-,-,86,-,-
CCOC(=O)COc1cc2c3c(c(=O)oc2cc1C)CCCC3,-,60,-,-,-,-
CCOc1ccc(CCNC(=O)C2CCN(S(=O)(=O)N3CCOCC3)CC2)cc1OCC,-,-,-,-,-,-
Cc1nc(C)c(-c2csc(NCc3ccco3)n2)s1,-,-,-,69,2.7,-
CN(C)c1ccc(NC(=O)CN2CCC(C(=O)c3ccc(F)cc3)CC2)cc1,-,-,-,-,-,-
COc1ccc(-c2ccc3oc(-c4ccc(OC)cc4)c(C#CC4(O)CCCCC4)c3c2)cc1,-,.,.,.,.,.
O=C1CC(N2CCCc3ccccc32)C(=O)N1c1ccccc1Cl (configuration not stated),-,.,.,.,.,-
SMILES,Cav32 inh,CYP2C9 inhib,CYP2C19 activ,CYP2C19 inh,CYP2C9 activ,HIV Rev-RRE inh
Cn1c(SCCS(=O)(=O)c2ccc(Cl)cc2)nnc1-c1ccccc1,-,-,-,-,-,-
CC(C)(C)c1cc(C(F)(F)F)nc(SCCCNC(=O)c2ccco2)n1,-4.63,87.8,-,92.1,-,-
CCNC(=O)c1ccc(-n2nc(C(F)(F)F)c3c2CCCC3)cc1,-,-,-,-,2.5,-
CC(Sc1nc(N2CCOCC2)c2c(c1C#N)CC(C)(C)OC2)C(=O)Nc1ccccc1 (configuration not stated),-,.,.,.,.,-
CN(Cc1nc(-c2ccncc2)no1)S(=O)(=O)c1ccc(Cl)cc1,-,93,-,96,-,-
CN1C(=O)c2oc3ccc(Br)cc3c(=O)c2C1c1ccncc1 (configuration not stated),.,-,-,-,-,.
C=CCNC(=O)C(=O)c1cccn1-c1ccsc1C(=O)OC,-,-,-,93.2,-,-
O=C1/C(=C/c2ccc(N3CCCC3)cc2)NC(=S)N1C1CC1,-,-,-,-,-,137[fluorescence artefact?]
COc1ccc(/C=N/NC(=O)CSc2nnc(CCCc3ccc(OC)c(C)c3)o2)cc1,-,84,-,78,-,-
O=C(CN1CCN(c2ccccn2)CC1)N1c2ccccc2Sc2ccc(C(F)(F)F)cc21,-6.2,-,-,73,-,-
Cc1ccc2nc(-c3ccccn3)cc(C(=O)NC3CCN(C)CC3)c2c1,-,-,-,-,-,-
CCc1nnc(NC(=O)CSc2nc3cccnc3n2C2CCCCC2)s1,-,-,-,-,-,-
O=C(c1ccc2c(=O)n(-c3ccccc3)c(=O)[nH]c2c1)N1CCCCC1,-,-,-,-,-,-
Cc1ccc(-c2c3c([nH]c(=S)c2C#N)CCCC3)o1,-,-,-,-,-,-
CC(SC1CCCC1)C(=O)Nc1ccnn1C(C)C (configuration not stated),-,-,-,-,-,-
Cc1c(CNC(=O)c2nn3c(c2Cl)NC(c2ccccc2)CC3C(F)(F)F)cnn1C (configuration not stated),-,-,-,-,-,-
CCOC(=O)CN1C(=O)N[C@@H](CCc2ccccc2)C(C(C)=O)=C1C,-,.,.,.,.,.
Cc1cc(C)n(-c2nnc(C)n2/N=C/c2ccco2)n1,-,-,-,-,-,-
Cc1[nH]c2ccccc2c1Cc1nnc(SCCC#N)o1,-,.,.,.,.,-
COc1cccc2c1C(=O)O/C2=C/c1ccc2c(c1)OCO2,-,55,-,62,-,-
Cc1cccn2c(=O)c3cc(C(=O)NCCCN4CCCC4=O)n(C)c3nc12,-,-,-,51,-,-
FC(F)(F)C(F)(F)C(F)(F)c1nnc2ccc(N3CCOCC3)nn12,-,76,-,76,-,-
CSC(=NS(=O)(=O)c1ccc(C)cc1)SC,-,-,-,-,2.1,-
CC(C)OCCCN1CN(S(=O)(=O)c2ccc(Cl)cc2)c2nc3ccccc3nc21,-,-,-,-,-,-
Cc1noc(C)c1S(=O)(=O)NCc1ccc2c(c1)OCO2,-,98.4,-,92.9,-,.
COc1ccc(S(=O)(=O)Nc2ccc(C)cc2)cc1N(C)S(=O)(=O)c1ccc(Cl)cc1,-,62,-,71,-,-
COc1cc(NC(=O)c2ccc(S(=O)(=O)N(C)C)cc2)cc(OC)c1OC,-,-,-,-,-,-
COC(=O)c1cc2ccccc2c(=O)s1,-,-,-,61.1,-,-

# Screening data as filed in PubChem.
